# Experimental data: ChEMBL document CHEMBL3352188, “Synthesis, antimicrobial and molecular docking studies of enantiomerically pure N-alkylated β-amino alcohols from phenylpropanolamines” (2014)
# Legend:
# Pseudomonas aeruginosa [1] = assay: Antimicrobial activity against Pseudomonas aeruginosa MTCC 741 at 1 mg/disc after 24 hrs by disc diffusion assay; format: functional
# Outline: (§1)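 Disc diffusion on Mueller Hinton agar. Inoculum was grown in MHB for 24 h at 37 °C, swabbed onto the plates and dried for 10 min. Discs with 1 mg compound were left 30 min at room temperature for diffusion, then incubated at 37 °C for 24 h. Inhibition zone was read in mm; run twice. Solvent was the negative control, streptomycin the positive control.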
# Candida albicans [2] = assay: Antimicrobial activity against Candida albicans MTCC 227 at 1 mg/disc after 24 hrs by disc diffusion assay; format: functional
# Malassezia pachydermatis [3] = assay: Antimicrobial activity against Malassezia pachydermatis at 1 mg/disc after 24 hrs by disc diffusion assay; format: functional
# Bacillus subtilis [4] = assay: Antimicrobial activity against Bacillus subtilis MTCC 441 after 24 hrs by two fold dilution method; format: functional; conditions: MTCC 441, 24 h
# Outline: (§2)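 Broth two-fold serial dilution in 96-well plates from 1000 to 7.81 µg/mL, compound in DMSO (2%). Inoculum was grown in MHB for 24 h at 37 °C; plates were incubated 24 h at 37 °C. 5 µL of broth was spotted onto MHA; MIC was the lowest concentration with no visible growth on agar. Streptomycin was the positive control.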
# Micrococcus luteus [5] = assay: Antimicrobial activity against Micrococcus luteus MTCC 106 after 24 hrs by two fold dilution method; format: functional; conditions: MTCC 106, 24 h; outline: as §2
# Klebsiella aerogenes [6] = assay: Antimicrobial activity against Enterobacter aerogenes MTCC 111 after 24 hrs by two fold dilution method; format: functional; conditions: MTCC 111, 24 h; outline: as §2
# Staphylococcus aureus [7] = assay: Antimicrobial activity against Staphylococcus aureus MTCC 96 after 24 hrs by two fold dilution method; format: functional; conditions: MTCC 96, 24 h; outline: as §2
# Salmonella typhimurium [8] = assay: Antimicrobial activity against Salmonella typhimurium MTCC 1251 after 24 hrs by two fold dilution method; format: functional, Salmonella enterica subsp. enterica serovar Typhimurium; conditions: Salmonella enterica, MTCC 1251, 24 h; outline: as §2
# Klebsiella pneumoniae [9] = assay: Antimicrobial activity against Klebsiella pneumoniae MTCC 109 after 24 hrs by two fold dilution method; format: functional; conditions: MTCC 109, 24 h; outline: as §2
# Proteus vulgaris [10] = assay: Antimicrobial activity against Proteus vulgaris MTCC 1771 after 24 hrs by two fold dilution method; format: functional; conditions: MTCC 1771, 24 h; outline: as §2
# Staphylococcus aureus [11] = assay: Antimicrobial activity against methicillin-resistant Staphylococcus aureus MTCC 96 after 24 hrs by two fold dilution method; format: functional; conditions: MTCC 96, 24 h; outline: as §2
# [12] = tested on: Salmonella enterica subsp. enterica serovar Paratyphi B; assay: Antimicrobial activity against Salmonella paratyphi B after 24 hrs by two fold dilution method; format: functional; outline: as §2
# Shigella flexneri [13] = assay: Antimicrobial activity against Shigella flexneri MTCC 1457 after 24 hrs by two fold dilution method; format: functional; conditions: MTCC 1457, 24 h; outline: as §2
# Pseudomonas aeruginosa [14] = assay: Antimicrobial activity against Pseudomonas aeruginosa MTCC 741 after 24 hrs by two fold dilution method; format: functional; conditions: MTCC 741, 24 h; outline: as §2
# Candida albicans [15] = assay: Antimicrobial activity against Candida albicans MTCC 227 after 48 to 72 hrs by two fold dilution method; format: functional
# Outline: (§3)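 Yeast was grown in Sabouraud dextrose broth at 28 °C for 48 h and tested per CLSI reference methods. Two-fold serial dilutions from 1000 to 7.81 µg/mL, compound in DMSO (2%), in 96-well plates, incubated 48–72 h at 28 °C. MIC was the lowest concentration with no visible fungal growth. Ketoconazole was the positive control.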
# Malassezia pachydermatis [16] = assay: Antimicrobial activity against Malassezia pachydermatis after 48 to 72 hrs by two fold dilution method; format: functional; outline: as §3
# Bacillus subtilis [17] = assay: Bactericidal activity against Bacillus subtilis MTCC 441 after 24 hrs by two fold dilution method; format: functional; conditions: MTCC 441, 24 h
# Outline: (§4)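 Tubes held 5 mL MHB with two-fold dilutions from 1000 to 7.81 µg/mL and were inoculated with 5 × 10^5 to 1 × 10^6 cells in 0.1 mL MHB, incubated without shaking. Turbidity was checked at 20 h, tubes vortexed and re-incubated 4 h.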
# Micrococcus luteus [18] = assay: Bactericidal activity against Micrococcus luteus MTCC 106 after 24 hrs by two fold dilution method; format: functional; conditions: MTCC 106, 24 h; outline: as §4
# Klebsiella aerogenes [19] = assay: Bactericidal activity against Enterobacter aerogenes MTCC 111 after 24 hrs by two fold dilution method; format: functional; conditions: MTCC 111, 24 h; outline: as §4
# Staphylococcus aureus [20] = assay: Bactericidal activity against Staphylococcus aureus MTCC 96 after 24 hrs by two fold dilution method; format: functional; conditions: MTCC 96, 24 h; outline: as §4
# Salmonella typhimurium [21] = assay: Bactericidal activity against Salmonella typhimurium MTCC 1251 after 24 hrs by two fold dilution method; format: functional, Salmonella enterica subsp. enterica serovar Typhimurium; conditions: Salmonella enterica, MTCC 1251, 24 h; outline: as §4
# Klebsiella pneumoniae [22] = assay: Bactericidal activity against Klebsiella pneumoniae MTCC 109 after 24 hrs by two fold dilution method; format: functional; conditions: MTCC 109, 24 h; outline: as §4
# Proteus vulgaris [23] = assay: Bactericidal activity against Proteus vulgaris MTCC 1771 after 24 hrs by two fold dilution method; format: functional; conditions: MTCC 1771, 24 h; outline: as §4
# Staphylococcus aureus [24] = assay: Bactericidal activity against methicillin-resistant Staphylococcus aureus MTCC 96 after 24 hrs by two fold dilution method; format: functional; conditions: MTCC 96, 24 h; outline: as §4
# [25] = tested on: Salmonella enterica subsp. enterica serovar Paratyphi B; assay: Bactericidal activity against Salmonella paratyphi B after 24 hrs by two fold dilution method; format: functional; outline: as §4
# Shigella flexneri [26] = assay: Bactericidal activity against Shigella flexneri MTCC 1457 after 24 hrs by two fold dilution method; format: functional; conditions: MTCC 1457, 24 h; outline: as §4
# Pseudomonas aeruginosa [27] = assay: Bactericidal activity against Pseudomonas aeruginosa MTCC 741 after 24 hrs by two fold dilution method; format: functional; conditions: MTCC 741, 24 h; outline: as §4
# Candida albicans [28] = assay: Fungicidal activity against Candida albicans MTCC 227 after 48 to 72 hrs by two fold dilution method; format: functional
# Malassezia pachydermatis [29] = assay: Fungicidal activity against Malassezia pachydermatis after 48 to 72 hrs by two fold dilution method; format: functional
# Bacillus subtilis [30] = assay: Antimicrobial activity against Bacillus subtilis MTCC 441 at 1 mg/disc after 24 hrs by disc diffusion assay; format: functional; outline: as §1
# Micrococcus luteus [31] = assay: Antimicrobial activity against Micrococcus luteus MTCC 106 at 1 mg/disc after 24 hrs by disc diffusion assay; format: functional; outline: as §1
# Klebsiella aerogenes [32] = assay: Antimicrobial activity against Enterobacter aerogenes MTCC 111 at 1 mg/disc after 24 hrs by disc diffusion assay; format: functional; outline: as §1
# Staphylococcus aureus [33] = assay: Antimicrobial activity against Staphylococcus aureus MTCC 96 at 1 mg/disc after 24 hrs by disc diffusion assay; format: functional; outline: as §1
# Salmonella typhimurium [34] = assay: Antimicrobial activity against Salmonella typhimurium MTCC 1251 at 1 mg/disc after 24 hrs by disc diffusion assay; format: functional, Salmonella enterica subsp. enterica serovar Typhimurium; outline: as §1
# Klebsiella pneumoniae [35] = assay: Antimicrobial activity against Klebsiella pneumoniae MTCC 109 at 1 mg/disc after 24 hrs by disc diffusion assay; format: functional; outline: as §1
# Proteus vulgaris [36] = assay: Antimicrobial activity against Proteus vulgaris MTCC 1771 at 1 mg/disc after 24 hrs by disc diffusion assay; format: functional; outline: as §1
# Staphylococcus aureus [37] = assay: Antimicrobial activity against […] Staphylococcus aureus MTCC 96 at 1 mg/disc after 24 hrs by disc diffusion assay; format: functional; outline: as §1
# [38] = tested on: Salmonella enterica subsp. enterica serovar Paratyphi B; assay: Antimicrobial activity against Salmonella paratyphi B at 1 mg/disc after 24 hrs by disc diffusion assay; format: functional; outline: as §1
# Shigella flexneri [39] = assay: Antimicrobial activity against Shigella flexneri MTCC 1457 at 1 mg/disc after 24 hrs by disc diffusion assay; format: functional; outline: as §1
compound,measurement,setting,value
CC[C@H](N[C@H](C)[C@@H](O)c1ccccc1)c1ccccc1.Cl,inhibition zone (IZ),Pseudomonas aeruginosa [1],16 mm
same,inhibition zone (IZ),Candida albicans [2],20 mm
same,inhibition zone (IZ),Malassezia pachydermatis [3],22 mm
same,MIC,Bacillus subtilis [4],31.2 µg/mL
same,MIC,Micrococcus luteus [5],31.2 µg/mL
same,MIC,Klebsiella aerogenes [6],31.2 µg/mL
same,MIC,Staphylococcus aureus [7],15.6 µg/mL
same,MIC,Salmonella typhimurium [8],62.5 µg/mL
same,MIC,Klebsiella pneumoniae [9],31.2 µg/mL
same,MIC,Proteus vulgaris [10],31.2 µg/mL
same,MIC,Staphylococcus aureus [11],31.2 µg/mL
same,MIC,[12],62.5 µg/mL
same,MIC,Shigella flexneri [13],31.2 µg/mL
same,MIC,Pseudomonas aeruginosa [14],62.5 µg/mL
same,MIC,Candida albicans [15],31.2 µg/mL
same,MIC,Malassezia pachydermatis [16],31.2 µg/mL
same,MBC,Bacillus subtilis [17],62.5 µg/mL
same,MBC,Micrococcus luteus [18],31.2 µg/mL
same,MBC,Klebsiella aerogenes [19],31.2 µg/mL
same,MBC,Staphylococcus aureus [20],31.2 µg/mL
same,MBC,Salmonella typhimurium [21],62.5 µg/mL
same,MBC,Klebsiella pneumoniae [22],62.5 µg/mL
same,MBC,Proteus vulgaris [23],62.5 µg/mL
same,MBC,Staphylococcus aureus [24],31.2 µg/mL
same,MBC,[25],62.5 µg/mL
same,MBC,Shigella flexneri [26],62.5 µg/mL
same,MBC,Pseudomonas aeruginosa [27],125 µg/mL
same,MFC,Candida albicans [28],31.2 µg/mL
same,MFC,Malassezia pachydermatis [29],31.2 µg/mL
same,inhibition zone (IZ),Bacillus subtilis [30],22 mm
same,inhibition zone (IZ),Micrococcus luteus [31],23 mm
same,inhibition zone (IZ),Klebsiella aerogenes [32],20 mm
same,inhibition zone (IZ),Staphylococcus aureus [33],24 mm
same,inhibition zone (IZ),Salmonella typhimurium [34],19 mm
same,inhibition zone (IZ),Klebsiella pneumoniae [35],24 mm
same,inhibition zone (IZ),Proteus vulgaris [36],20 mm
same,inhibition zone (IZ),Staphylococcus aureus [37],22 mm
same,inhibition zone (IZ),[38],20 mm
same,inhibition zone (IZ),Shigella flexneri [39],20 mm
COc1ccc([C@H](C)N[C@H](C)[C@@H](O)c2ccccc2)cc1.Cl,inhibition zone (IZ),Pseudomonas aeruginosa [1],14 mm
same,inhibition zone (IZ),Candida albicans [2],16 mm
same,inhibition zone (IZ),Malassezia pachydermatis [3],19 mm
same,MIC,Bacillus subtilis [4],62.5 µg/mL
same,MIC,Micrococcus luteus [5],62.5 µg/mL
same,MIC,Klebsiella aerogenes [6],62.5 µg/mL
same,MIC,Staphylococcus aureus [7],62.5 µg/mL
same,MIC,Salmonella typhimurium [8],125 µg/mL
same,MIC,Klebsiella pneumoniae [9],62.5 µg/mL
same,MIC,Proteus vulgaris [10],62.5 µg/mL
same,MIC,Staphylococcus aureus [11],62.5 µg/mL
same,MIC,[12],125 µg/mL
same,MIC,Shigella flexneri [13],62.5 µg/mL
same,MIC,Pseudomonas aeruginosa [14],125 µg/mL
same,MIC,Candida albicans [15],62.5 µg/mL
same,MIC,Malassezia pachydermatis [16],62.5 µg/mL
same,MBC,Bacillus subtilis [17],125 µg/mL
same,MBC,Micrococcus luteus [18],125 µg/mL
same,MBC,Klebsiella aerogenes [19],125 µg/mL
same,MBC,Staphylococcus aureus [20],125 µg/mL
same,MBC,Salmonella typhimurium [21],250 µg/mL
same,MBC,Klebsiella pneumoniae [22],125 µg/mL
same,MBC,Proteus vulgaris [23],125 µg/mL
same,MBC,Staphylococcus aureus [24],125 µg/mL
same,MBC,[25],250 µg/mL
same,MBC,Shigella flexneri [26],125 µg/mL
same,MBC,Pseudomonas aeruginosa [27],250 µg/mL
same,MFC,Candida albicans [28],62.5 µg/mL
same,MFC,Malassezia pachydermatis [29],62.5 µg/mL
same,inhibition zone (IZ),Bacillus subtilis [30],18 mm
same,inhibition zone (IZ),Micrococcus luteus [31],19 mm
same,inhibition zone (IZ),Klebsiella aerogenes [32],18 mm
same,inhibition zone (IZ),Staphylococcus aureus [33],17 mm
same,inhibition zone (IZ),Salmonella typhimurium [34],14 mm
same,inhibition zone (IZ),Klebsiella pneumoniae [35],17 mm
same,inhibition zone (IZ),Proteus vulgaris [36],18 mm
same,inhibition zone (IZ),Staphylococcus aureus [37],18 mm
same,inhibition zone (IZ),[38],17 mm
same,inhibition zone (IZ),Shigella flexneri [39],17 mm
